TAAR1 agonist = agonists of human TAAR1. AID 624467. actives 0.99% (n = 360,000). activation, % at 3 µM. CHO RD-HGA16 TAAR1, Fluo-8 calcium fluorescence; vehicle wells 0%, saturating PEA agonist 100%;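 active = activation above the mean activation of all test compounds in the run plus 3 SD, cut at about 38% in these data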
Target sequence (Q96RJ0 whole entry, looked up): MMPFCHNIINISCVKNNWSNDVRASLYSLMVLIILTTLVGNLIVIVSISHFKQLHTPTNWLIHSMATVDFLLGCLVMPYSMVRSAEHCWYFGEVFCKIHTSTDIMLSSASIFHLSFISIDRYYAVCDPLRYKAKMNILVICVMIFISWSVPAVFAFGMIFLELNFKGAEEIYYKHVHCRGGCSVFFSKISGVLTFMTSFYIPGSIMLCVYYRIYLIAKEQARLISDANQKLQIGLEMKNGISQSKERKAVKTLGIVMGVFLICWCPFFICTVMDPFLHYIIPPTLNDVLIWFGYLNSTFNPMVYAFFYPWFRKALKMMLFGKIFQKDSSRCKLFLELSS
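System: CHO-derived RD-HGA16 cells with stable Gα16 and human TAAR1. Times: 17-24 h plating, Fluo-8 75 min 37 °C, 30 min RT. Measured by: calcium-sensitive Fluo-8 signal, excitation 470-495, emission 515-575 nm. Read-out basis: % activation relative to PEA EC100 response. Control set: DMSO and PEA EC100. Repeats: no replicates (n 1).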
OX1R antag-1 = blocks the human orexin 1 receptor | O43613 | CHO/OX1R cells, Fluo-8 calcium fluorescence, orexin A | actives 0.43% (n = 330,000) | inhibition, % at 5 µM;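 active = inhibition above its plate's threshold, mean inhibition of all tested compounds on the plate plus 3 SD, cut at about 37% in these data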;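 note: 0% = orexin A challenge wells and 100% = SB-334867-A antagonist wells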
Target sequence (O43613 whole entry, looked up): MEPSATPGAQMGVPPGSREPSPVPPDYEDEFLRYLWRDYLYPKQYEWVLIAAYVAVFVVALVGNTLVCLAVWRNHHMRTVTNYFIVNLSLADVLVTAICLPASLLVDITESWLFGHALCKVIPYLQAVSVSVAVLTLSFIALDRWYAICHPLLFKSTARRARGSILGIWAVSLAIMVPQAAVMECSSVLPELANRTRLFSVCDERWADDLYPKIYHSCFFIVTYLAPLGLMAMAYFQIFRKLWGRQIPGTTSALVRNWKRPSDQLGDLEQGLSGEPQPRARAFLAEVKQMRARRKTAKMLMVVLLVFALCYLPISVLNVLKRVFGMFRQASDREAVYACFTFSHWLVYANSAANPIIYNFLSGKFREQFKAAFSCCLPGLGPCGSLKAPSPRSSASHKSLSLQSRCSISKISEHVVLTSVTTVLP
GPR7 antagonist = human neuropeptides B/W receptor 1 antagonism. inhibition, % at 4.4 µM. AID 1861. GPR7-expressing cells, fluorescence antagonist assay. P48145. actives 1.1% (n = 290,000); in the data active = inhibition above about 16%, passing the limit was not always enough;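 note: cells stimulated with the agonist NPW; 0% = agonist with vehicle and 100% = vehicle without agonist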
CHO parental Ca = counter-screen for OX1R antagonists: effect in parental CHO cells. parental CHO-K1, ATP-induced calcium, Fluo-8 fluorescence. inhibition, % at 5.6 µM. actives 0.63% (n = 330,000). AID 463079;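 active = inhibition above that plate's mean sample inhibition plus 3 SD, cut at about 26% in these data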;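 note: 0% = ATP-challenged DMSO wells and 100% = DMSO wells without ATP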
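Assay system: untransfected parental CHO cell line. Also added: ATP agonist challenge. Dosing: one dose, 5.6 µM nominal. Measured by: Fluo-8 fluorescence. Read-out: % inhibition. Benchmarks: ATP wells versus no-ATP DMSO wells. Repeats: no replicates.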
OX1R antag-2 = blocks the human orexin 1 receptor. OX1R-expressing cells, FRET antagonist read-out. O43613. AID 485270. inhibition, % at 6.6 µM. actives 1.8% (n = 330,000); in the data active = inhibition mostly above about 38%, no sharp cut-off; inactive = mostly below about 40%;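 note: 0% = agonist challenge alone and 100% = reference antagonist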
TAAR1 antag = human TAAR1 antagonism; Q96RJ0; CHO RD-HGA16 TAAR1, Fluo-8 calcium fluorescence, antagonist; inhibition, % at 3 µM; actives 1.5% (n = 360,000);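 active = inhibition above a per-plate cutoff, the mean inhibition of test compounds on that plate plus 3 SD, cut at about 49% in these data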;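 note: 0% = DMSO plus EC80 beta-PEA response and 100% = DMSO alone without agonist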
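Test system: RD-HGA16 CHO cells with stable hTAAR1 and Gα16 / Probe or stimulus: EC80 β-phenethylamine stimulus / Times: seeding 17-24 h prior, 75-min 37 °C, 30-min RT dye loading / Detection: Fluo-8 calcium-sensitive fluorescence / Read-out basis: % inhibition scaled between DMSO and EC80 PEA controls / Repeats: singlicate, one well per test compound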
OX1R HTRF conf = OX1R (human) antagonism, HTRF confirmed. shares compounds with OX1R antag-2. OX1R-expressing cells, HTRF antagonist assay. inhibition, % at 6.6 µM. actives 49% (n = 1,800). AID 492964; in the data active = inhibition above about 55%;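 note: CHO cells expressing OX1R stimulated with orexin A at about EC80; 0% = agonist challenge alone and 100% = reference antagonist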
CHO-K1 HTRF = counter-screen: parental CHO-K1 HTRF response | shares compounds with OX1R antag-2 | parental CHO-K1 cells, HTRF counterscreen | inhibition, % at 6.6 µM | actives 48% (n = 1,800) | AID 493232; in the data active = inhibition above about 17%;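 note: 0% = agonist challenge with vehicle and 100% = vehicle alone without agonist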
The depositor's hits bear a star; . = not tested or not shown. Only some compounds are listed: those with a hit (about 4.5% of all), similar ones and a draw of the others.

SMILES	TAAR1 agonist	OX1R antag-1	GPR7 antagonist	CHO parental Ca	OX1R antag-2	TAAR1 antag	OX1R HTRF conf	CHO-K1 HTRF
Cc1ccnn1CC(=O)N/N=C/c1cccs1	2.3	-11.5	-3.4	-12.5	8.7	-24.7	.	.
CSc1cccc(NC(=S)NN/C(=N/S(=O)(=O)c2ccccc2)N2CCCC2)c1	1.5	.	.	.	.	0.0	.	.
Cc1ccc(C)c(N2N=C(C(=O)N(CC(C)C)c3c(N)n(Cc4ccccc4)c(=O)[nH]c3=O)CCC2=O)c1	-0.5	-24.7	-5.1	-18.2	15.4	-8.1	.	.
O=c1[nH]c2ccccc2cc1CN(c1ccccc1)S(=O)(=O)c1ccccc1	5.2	-26.1	-0.3	-27.8	7.5	7.3	.	.
C[C@@H]1CCCCO[C@H](CN(C)C(=O)C2CCCCC2)[C@@H](C)CN([C@H](C)CO)C(=O)c2cc(NS(=O)(=O)c3cccs3)ccc2O1	-1.0	.	.	.	.	0.5	.	.
CC(C)(C)NC(=O)COC(=O)CNC(=O)c1cc(Cl)cc([N+](=O)[O-])c1	0.5	-5.7	-8.9	-4.7	44.1	-0.5	.	.
O=c1cnnc(Nc2cccc(C(F)(F)F)c2)[nH]1	10.8	-1.8	-10.0	-9.0	6.8	8.8	.	.
CCc1nc(N)nc(N)c1-c1ccc(NCCN)c([N+](=O)[O-])c1	12.7	.	.	.	.	-4.2	.	.
C=CCNc1sc(C(=O)c2ccccc2)c(N)c1-c1nc2ccccc2s1	.	-8.4	1.2	-18.0	92.9*	.	34.8	6.8
CCN(CC)c1ccc(/C=N/NC(=O)c2c(Cl)cnn2C)c(O)c1	0.7	20.3	-18.2	-9.2	76.9*	-3.8	66.4*	11.5
Cc1ccc2nc(Nc3ccccc3)c(/C=N/O)c(=O)n2c1	6.3	0.1	-11.8	-22.1	98.0*	11.3	62.3*	10.1
COc1ccc(NC(=O)CSc2nnnn2C)c([N+](=O)[O-])c1	1.3	-15.8	-3.8	-7.5	117.4*	7.5	24.6	46.1*
COCCNCC(=O)Nc1ccc(C)c(S(=O)(=O)N2CCCCC2)c1	1.7	-36.6	-0.2	-17.0	100.3*	8.3	16.9	5.5
CCc1ccccc1NC(=O)CN(C)Cc1c(O)ccc2ccccc12	9.0	-9.1	1.3	-0.5	7.4	-9.9	.	.
O=C(N/N=C/c1ccccn1)c1ccc([N+](=O)[O-])cc1	0.1	-11.5	4.4	-6.0	82.8*	-0.6	45.7	42.3*
CN(C1CCCCC1)S(=O)(=O)c1cc2c3c(c1)CCN3C(=O)CC2	2.6	-23.4	.	3.8	94.0*	-5.3	27.0	-5.2
CCc1nnc(N/N=C/c2ccccc2Cl)n1N	0.2	-5.9	-9.9	4.3	95.5*	6.2	18.7	13.4
O=c1[nH]c2cc([N+](=O)[O-])c(NCCO)c([N+](=O)[O-])c2[nH]1	5.3	-19.0	-13.2	-7.3	124.2*	4.2	88.7*	95.7*
COc1ccc(-n2nc([N+](=O)[O-])c(=NCCCN3CCCC3=O)n2O)cc1	0.7	0.5	-13.2	-5.2	153.7*	-2.1	50.7	87.7*
COc1ccc(CCNC(=O)C(=O)NCC2OCCN2S(=O)(=O)c2cc(F)ccc2F)cc1OC (stereo not drawn)	13.4	-30.3	8.4	-14.6	-3.8	39.3	.	.
C=CCOc1c(CNc2ccc3[nH]c(=O)[nH]c3c2)cccc1OC	1.7	-4.3	-1.5	-3.3	9.6	0.8	.	.
O=C1OCc2cccc([N+](=O)[O-])c21	1.2	4.9	-5.2	2.8	79.5*	-4.1	30.7	33.0*
CNC(C)C#Cc1ccc2c(=O)c3c(OC)cccc3oc2c1 (stereo not drawn)	.	-19.1	5.3	-9.6	49.1	.	.	.
COc1ccc(/C=C/c2ccc3ccccc3[n+]2C)cc1OC	.	-5.3	-5.2	4.5	78.3*	.	70.0*	85.6*
Cc1ccc(NC(=O)Cn2cnc(C(=O)Nc3ccc(C)c(C)c3)n2)cc1C	0.0	-0.8	.	-4.6	7.0	0.8	.	.
SMILES	TAAR1 agonist	OX1R antag-1	GPR7 antagonist	CHO parental Ca	OX1R antag-2	TAAR1 antag	OX1R HTRF conf	CHO-K1 HTRF
COc1cccc(/C=N/NC(=O)c2c(-c3ccccc3)noc2C)c1O	8.0	3.7	-17.1	-12.8	98.5*	-9.4	34.0	9.7
O=C1C2=C(c3ccccc31)[N+](=O)C1CCCCC1N2[O-] (stereo not drawn)	3.0	-11.4	-1.8	-1.9	112.1*	-7.1	45.2	44.1*
CCCC[n+]1ccn(C2=C([O-])c3ccccc3C(=O)/C2=N\S(=O)(=O)c2ccccc2)c1	4.3	-27.7	-4.6	-25.3	165.4*	0.2	54.6	93.7*
O=[N+]([O-])c1cnc(Nc2ccc(Cl)cn2)c([N+](=O)[O-])c1	-0.5	-4.7	-9.0	-3.4	96.9*	-10.7	47.6	45.3*
CC(C)[n+]1ccn(C2=C([O-])c3ccccc3C(=O)/C2=N\S(=O)(=O)c2ccccc2)c1	0.6	-18.9	4.7	-3.2	77.3*	-11.2	69.3*	95.5*
CCCCOc1ccc(-c2nnc(-c3cc[n+](C)cc3)o2)cc1	2.8	-3.7	-6.4	-5.7	101.7*	-12.4	88.2*	73.8*
COc1ccc(C(=S)N2CCOCC2)cc1OC(=O)c1ccc([N+](=O)[O-])cc1[N+](=O)[O-]	5.8	-4.1	16.8	-13.5	13.8	21.3	.	.
COc1ccc(C(=O)NCc2ccncc2)cc1S(=O)(=O)NCc1ccc(Cl)cc1	9.5	-11.8	.	-2.1	5.6	-34.5	.	.
Cc1c(NC(=O)CN2C(=O)C(=O)c3ccccc32)c(=O)n(-c2ccccc2)n1C	2.6	-15.6	-13.7	-12.5	80.3*	-10.8	53.3	50.9*
COc1ccc(-c2ccc3[nH]c4c(c3c2)CCN2C(=O)[C@@H]([C@H](C)O)[C@@H](N(C)C(=O)Nc3ccccc3)C[C@@H]42)cc1	3.4	.	.	.	.	38.6	.	.
O=C(NCCCn1ccnc1)c1cc([N+](=O)[O-])cc([N+](=O)[O-])c1	1.6	-12.9	-12.4	-9.0	104.7*	8.0	58.0*	87.2*
COc1cccc(C2NC(=S)NC(C)=C2C(C)=O)c1 (stereo not drawn)	1.9	.	.	.	.	-7.3	.	.
CC[C@H]1OC(=O)[C@H](C)[C@@H](O[C@H]2C[C@@](C)(OC)[C@@H](O)[C@H](C)O2)[C@H](C)[C@@H](O[C@@H]2O[C@H](C)C[C@H](N(C)C)[C@H]2O)[C@](C)(O)C[C@@H](C)CN(C)[C@H](C)[C@@H](O)[C@]1(C)O	-0.1	-7.7	.	0.0	4.1	1.6	.	.
CCCC#C/C(CCC)=C1\c2ccccc2C(=O)N1c1ccccc1	-0.6	.	.	.	.	-19.1	.	.
N#Cc1cc([N+](=O)[O-])ccc1Oc1ccc(-c2nnco2)cc1	4.1	-5.4	13.0	5.8	78.7*	-19.2	35.4	42.4*
CCc1cccc(C)c1NC(=O)c1cc(=O)[nH]c2ccc(S(=O)(=O)N3CCOCC3)cc12	4.5	-13.7	.	-16.2	12.9	12.9	.	.
COc1ccc(C(=O)O)cc1NS(=O)(=O)c1cccc2nsnc12	14.3	-9.0	0.2	-15.3	115.8*	-16.2	41.6	29.8*
CCSc1ccc([C@@H]2[C@H]3C(=O)N(CC)C(=O)[C@H]3[C@]3(C(=O)OC)CCCCN23)cc1OC	.	32.0	.	-28.6	84.5*	.	76.0*	7.0

Screens (PubChem)
